{"data": "Results gathered from unrelated publications", "CYP3A7": "Cytochrome P450 3A7 (CYP3A7, Homo sapiens, UniProt P24462)", "note": "Protocols differ between the studies behind these lines."}
{"SMILES": "N#C[C@@]12C[C@@H]1[C@@H](n1cnc3c(N[C@@H](C4CCC4)C4CC4)nc(I)nc31)[C@H](O)[C@@H]2O", "assay": "metabolic stability", "system": "mouse, liver microsomes", "conditions": "1 h", "measurement": "compound remaining", "result": "72.6%"}
{"SMILES": "N#Cc1cnn2c(NC3CC(F)(F)C3)cc(Nc3cccc(-n4cnnc4)c3)nc12", "assay": "metabolic stability", "system": "male CD-1 mouse, liver microsomes", "conditions": "5 µM, 30 min, pH 7.4", "measurement": "compound remaining", "result": "75%"}
{"SMILES": "COc1ccc2c(O[C@@H]3C[C@H]4C(=O)N[C@]5(C(=O)NS(=O)(=O)C6CC6)C[C@H]5/C=C\\CCCCN(C)C(=O)[C@@H]4C3)cc(-c3nc(C(C)C)cs3)nc2c1C", "target or system": "CYP3A7", "assay": "enzyme activity, inhibitor, fluorescence", "conditions": "20 µM, 10 min, pH 7.4", "measurement": "inhibition", "result": "≥ 50%"}
{"SMILES": "N#Cc1cnn2c(NC3CC3)cc(Nc3cc(-n4cnnc4)ccc3F)nc12", "assay": "metabolic stability", "system": "male CD-1 mouse, liver microsomes", "conditions": "5 µM, 30 min, pH 7.4", "measurement": "compound remaining", "result": "100%"}
{"SMILES": "O=[N+]([O-])c1cccc(/C=N/c2c(-c3ccccc3)nc3ccc(Cl)cn23)c1", "target or system": "MT4", "assay": "cell growth or viability, MTT", "conditions": "5 days", "measurement": "CC50", "result": "82.1 µg/mL"}
{"SMILES": "CC(C)(C)OC(=O)N[C@H]1CCCCC/C=C\\[C@@H]2C[C@@]2(C(=O)NS(=O)(=O)C2CC2)NC(=O)[C@@H]2C[C@@H](OC(=O)N3Cc4cccc(F)c4C3)CN2C1=O", "target or system": "CYP3A7", "assay": "enzyme activity, inhibitor, fluorescence", "conditions": "20 µM, 10 min, pH 7.4", "measurement": "inhibition", "result": "≥ 50%"}
{"SMILES": "N#Cc1cnn2c(Nc3cn(CCN4CCOCC4)cn3)cc(Nc3cccc(-n4cnnc4)c3)nc12", "assay": "metabolic stability", "system": "male CD-1 mouse, liver microsomes", "conditions": "5 µM, 30 min, pH 7.4", "measurement": "compound remaining", "result": "81%"}
{"SMILES": "Cc1ccc(Cn2cc(C(=O)NN)c(=O)c3cc(Oc4ccccc4)ccc32)cc1", "assay": "metabolic stability", "system": "male CD-1 mouse, liver microsomes", "conditions": "1 µM, 30 min", "measurement": "compound remaining", "result": "96%"}
{"SMILES": "Cc1ccnc2c1NC(=O)c1cccnc1N2C1CC1", "target or system": "MT4", "assay": "cell growth or viability, MTT", "conditions": "5 days", "measurement": "CC50", "result": "> 4 µg/mL"}
{"SMILES": "COc1c(-c2ccc3cc(NS(C)(=O)=O)ccc3c2)cc(-n2ccc(=O)[nH]c2=O)cc1C(C)(C)C", "target or system": "CYP3A7", "assay": "enzyme activity, inhibitor, fluorescence", "conditions": "20 µM, 10 min, pH 7.4", "measurement": "inhibition", "result": "≥ 50%"}
{"SMILES": "Oc1ccccc1/C=N/c1c(-c2ccccc2)nc2ccc(Cl)cn12", "target or system": "MT4", "assay": "cell growth or viability, MTT", "conditions": "5 days", "measurement": "CC50", "result": "17.9 µg/mL"}
{"SMILES": "Cc1cnc(C(=O)N[C@H]2CCCCC/C=C\\[C@@H]3C[C@@]3(C(=O)NS(=O)(=O)C3CC3)NC(=O)[C@@H]3C[C@@H](Oc4nc5ccccc5c5ccccc45)CN3C2=O)cn1", "target or system": "CYP3A7", "assay": "enzyme activity, inhibitor", "conditions": "pH 7.4, with preincubation", "measurement": "KI (inactivation)", "result": "4.66 µM"}
